Reference: ChEMBL document CHEMBL1153046, “Synthesis and antitumor activity of substituted triazolo[4,3-a]pyrimidin-6-sulfonamide with an incorporated thiazolidinone moiety” (2009)

Tests used:
Type in all cases: functional
K562 = test: Growth inhibition of human K562 cells after 48 hrs by sulforhodamine B assay; details: K562, 48 h
Procedure, shortened: (§1)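 NCI 60-cell-line panel. Cells are grown in RPMI1640 with 5% fetal calf serum and 2 mM L-glutamine, seeded at a density set by growth characteristics, and preincubated 24 h. Compound is tested at a minimum of five concentrations at 10-fold dilution, with 48 h continuous exposure. Viability is read by sulforhodamine B protein assay. GI50, TGI and LC50 come from dose-response curves.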

SR = test: Growth inhibition of human SR cells after 48 hrs by sulforhodamine B assay
Procedure, shortened: (§2)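 NCI 60-cell-line panel (nine cancer types), with cells grown in RPMI1640 plus 5% fetal calf serum and 2 mM L-glutamine. Cells are seeded at a density that depends on the line and preincubated 24 h. Compounds are then applied at a minimum of five 10-fold dilutions over a 5-log range with 48 h continuous exposure. Viability is read by SRB protein assay, and GI50 is derived from dose-response curves in units of 10^-5 M.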

A549 = test: Growth inhibition of human A549 cells after 48 hrs by sulforhodamine B assay; details: A549, 48 h; procedure, shortened: as §1
EKVX = test: Growth inhibition of human EKVX cells after 48 hrs by sulforhodamine B assay; procedure, shortened: as §1
HOP-62 = test: Growth inhibition of human HOP62 cells after 48 hrs by sulforhodamine B assay; details: HOP-62, 48 h; procedure, shortened: as §1
NCI-H23 = test: Growth inhibition of human NCI-H23 cells after 48 hrs by sulforhodamine B assay; details: NCI-H23, 48 h; procedure, shortened: as §1
HCC 2998 = test: Growth inhibition of human HCC2998 cells after 48 hrs by sulforhodamine B assay; details: HCC 2998, 48 h; procedure, shortened: as §1
HCT-116 = test: Growth inhibition of human HCT116 cells after 48 hrs by sulforhodamine B assay; details: HCT-116, 48 h; procedure, shortened: as §1
HT-29 = test: Growth inhibition of human HT-29 cells after 48 hrs by sulforhodamine B assay; details: HT-29, 48 h; procedure, shortened: as §1
KM12 = test: Growth inhibition of human KM12 cells after 48 hrs by sulforhodamine B assay; details: KM12, 48 h; procedure, shortened: as §1
SF-268 = test: Growth inhibition of human SF268 cells after 48 hrs by sulforhodamine B assay; details: SF-268, 48 h; procedure, shortened: as §1
SNB-19 = test: Growth inhibition of human SNB19 cells after 48 hrs by sulforhodamine B assay; details: SNB-19, 48 h; procedure, shortened: as §2
U-251 = test: Growth inhibition of human U251 cells after 48 hrs by sulforhodamine B assay; details: U-251, 48 h; procedure, shortened: as §2
LOX IMVI = test: Growth inhibition of human LOXIMVI cells after 48 hrs by sulforhodamine B assay; procedure, shortened: as §1
M14 = test: Growth inhibition of human M14 cells after 48 hrs by sulforhodamine B assay; details: M14, 48 h; procedure, shortened: as §1
SK-MEL-2 = test: Growth inhibition of human SK-MEL-2 cells after 48 hrs by sulforhodamine B assay; details: SK-MEL-2, 48 h; procedure, shortened: as §1
SK-MEL-5 = test: Growth inhibition of human SK-MEL-5 cells after 48 hrs by sulforhodamine B assay; details: SK-MEL-5, 48 h; procedure, shortened: as §1
UACC-62 = test: Growth inhibition of human UACC62 cells after 48 hrs by sulforhodamine B assay; details: UACC-62, 48 h; procedure, shortened: as §2
OVCAR-8 = test: Growth inhibition of human OVCAR8 cells after 48 hrs by sulforhodamine B assay; details: OVCAR-8, 48 h; procedure, shortened: as §1
A498 = test: Growth inhibition of human A498 cells after 48 hrs by sulforhodamine B assay; details: A498, 48 h; procedure, shortened: as §1
TK-10 = test: Growth inhibition of human TK10 cells after 48 hrs by sulforhodamine B assay; details: TK-10, 48 h; procedure, shortened: as §2
MCF7 [1] = test: Antiproliferative activity against human MCF7 cells assessed as cell growth at 100 uM after 48 hrs by alamar blue assay; details: MCF7, 48 h, read-out: Activity
Procedure, shortened: (§3)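 NCI three-cell-line primary screen. Cells are seeded and preincubated in microtiter plates. Compound is added at a single 10^-4 M concentration and cultures are incubated 48 h. The end-point is read with alamar blue. Results are given as percent growth relative to untreated control cells.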

NCI-H460 = test: Antiproliferative activity against human NCI-H460 cells assessed as cell growth at 100 uM after 48 hrs by alamar blue assay; details: NCI-H460, 48 h, read-out: Activity; procedure, shortened: as §3
UO-31 = test: Growth inhibition of human UO31 cells after 48 hrs by sulforhodamine B assay; details: UO-31, 48 h; procedure, shortened: as §2
PC-3 = test: Growth inhibition of human PC3 cells after 48 hrs by sulforhodamine B assay; details: PC-3, 48 h; procedure, shortened: as §1
DU-145 = test: Growth inhibition of human DU145 cells after 48 hrs by sulforhodamine B assay; details: DU-145, 48 h; procedure, shortened: as §1
MCF7 [2] = test: Growth inhibition of human MCF7 cells after 48 hrs by sulforhodamine B assay; details: MCF7, 48 h; procedure, shortened: as §1
NCI/ADR-RES = test: Growth inhibition of human NCI/ADR-RES cells after 48 hrs by sulforhodamine B assay; procedure, shortened: as §1
MDA-MB-231 = test: Growth inhibition of human MDA-MB-231 cells after 48 hrs by sulforhodamine B assay; details: MDA-MB-231, 48 h; procedure, shortened: as §1
[3] = Growth inhibition of human Hs 578T cells after 48 hrs by sulforhodamine B assay; procedure, shortened: as §1
BT-549 = test: Growth inhibition of human BT549 cells after 48 hrs by sulforhodamine B assay; details: BT-549, 48 h; procedure, shortened: as §1
[4] = read-out: LC50 (the source's name)

COc1ccc(/C=N/c2nc3[nH]nc(C)n3c(=O)c2S(=O)(=O)NN2C(=O)C(CN3CCOCC3)SC2c2cccs2)cc1 (stereo unspecified)
GI50 (K562): 2.34 µM | LC50 (K562): > 100 µM | TGI (K562): 11.3 µM | GI50 (SR): 1.1 µM | LC50 (concentration killing 50% of cells) (SR): 9.2 µM | TGI (SR): 3.2 µM | GI50 (A549): 19.1 µM | TGI (A549): > 100 µM | GI50 (EKVX): 54.1 µM | TGI (EKVX): > 100 µM | GI50 (HOP-62): 13.9 µM | LC50 (HOP-62): > 100 µM | TGI (HOP-62): > 100 µM | GI50 (NCI-H23): 44.5 µM | TGI (NCI-H23): > 100 µM | GI50 (HCC 2998): 3.96 µM | LC50 (HCC 2998): 64.8 µM | TGI (HCC 2998): 31.3 µM | GI50 (HCT-116): 4.72 µM | LC50 (concentration killing 50% of cells) (HCT-116): > 100 µM | TGI (HCT-116): 57.4 µM | GI50 (HT-29): 19.4 µM | GI50 (KM12): 4.06 µM | GI50 (SF-268): 18.5 µM | TGI (SF-268): > 100 µM | CC50 (SF-268; [4]): > 100 µM | GI50 (SNB-19): 34.5 µM | TGI (SNB-19): > 100 µM | GI50 (U-251): 15.6 µM | LC50 (U-251): > 100 µM | TGI (U-251): > 100 µM | GI50 (LOX IMVI): 8.97 µM | TGI (LOX IMVI): > 100 µM | GI50 (M14): 6.79 µM | LC50 (concentration killing 50% of cells) (M14): > 100 µM | TGI (M14): 38.7 µM | GI50 (SK-MEL-2): 8.3 µM | LC50 (concentration killing 50% of cells) (SK-MEL-2): > 100 µM | TGI (SK-MEL-2): 81.9 µM | GI50 (SK-MEL-5): 3.71 µM | TGI (SK-MEL-5): 24 µM | CC50 (SK-MEL-5; [4]): > 100 µM | GI50 (UACC-62): 3.7 µM | TGI (UACC-62): 31.4 µM | CC50 (UACC-62; [4]): > 100 µM | GI50 (OVCAR-8): 60.6 µM | TGI (OVCAR-8): > 100 µM | GI50 (A498): 2.67 µM | LC50 (concentration giving 50% net cell kill) (A498): > 100 µM | TGI (A498): 15.5 µM | GI50 (TK-10): 20.8 µM | LC50 (TK-10): > 100 µM | TGI (TK-10): 92 µM | growth at 100 µM (MCF7 [1]): 24% | growth at 100 µM (NCI-H460): 13% | GI50 (UO-31): 14.5 µM | LC50 (UO-31): > 100 µM | TGI (UO-31): 86.4 µM | GI50 (PC-3): 3.92 µM | LC50 (concentration killing 50% of cells) (PC-3): > 100 µM | TGI (PC-3): 95.8 µM | GI50 (DU-145): 16 µM | LC50 (concentration giving 50% net cell kill) (DU-145): > 100 µM | TGI (DU-145): > 100 µM | GI50 (MCF7 [2]): 3.18 µM | TGI (MCF7 [2]): > 100 µM | GI50 (NCI/ADR-RES): 9.98 µM | TGI (NCI/ADR-RES): 64.8 µM | GI50 (MDA-MB-231): 11.7 µM | LC50 (50% lethal concentration) (MDA-MB-231): > 100 µM | TGI (MDA-MB-231): 56.1 µM | GI50 [3]: 13.3 µM | LC50 (concentration killing 50% of cells) [3]: > 100 µM | TGI [3]: 82.1 µM | GI50 (BT-549): 18 µM | TGI (BT-549): > 100 µM
